For experiment [1], the system named is Pseudomonas aeruginosa. Nature of the experiment: Antimicrobial activity against Pseudomonas aeruginosa harboring deltapvdF-deltapchA mutant assessed as inhibition of bacterial growth by measuring minimal inhibitory concentration incubated for 24 hrs in presence of iron-depleted CAA medium. It is filed as functional.
Experiment [2] relates to Pseudomonas aeruginosa. Nature of the experiment: Antimicrobial activity against Pseudomonas aeruginosa harboring deltapvdF-deltapchA mutant assessed as inhibition of bacterial growth by measuring minimal inhibitory concentration incubated for 48 hrs in presence of iron-depleted CAA medium. The experiment is classed as functional.
For experiment [3], the system named is Pseudomonas aeruginosa. Nature of the experiment: Antimicrobial activity against Pseudomonas aeruginosa PAO1 assessed as inhibition of bacterial growth in presence of iron-depleted CAA medium. The experiment is classed as functional, organism-based.
In experiment [4] the test system is Pseudomonas aeruginosa. Nature of the experiment: Antimicrobial activity against Pseudomonas aeruginosa harboring deltapvdF-deltapchA mutant with PirA deletion assessed as reduction of bacterial growth at 10 uM by growth kinetic assay. It is filed as functional, organism-based. The essentials:
(§1)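 Overnight LB culture washed, regrown in CAA at 30 °C, washed, resuspended in CAA at OD600 0.02; fresh sterile-filtered aqueous compound added to 10 µM final; OD600 read in plate reader for 48 h at 30 °C with regular agitation.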

Experiment [5] concerns Pseudomonas aeruginosa. Nature of the experiment: Antimicrobial activity against Pseudomonas aeruginosa harboring deltapvdF-deltapchA mutant with PfeA deletion assessed as reduction of bacterial growth at 10 uM by growth kinetic assay. The experiment is classed as functional, organism-based. Summed up: as §1
For experiment [6], the system named is Pseudomonas aeruginosa. Nature of the experiment: Antimicrobial activity against Pseudomonas aeruginosa harboring deltapvdF-deltapchA mutant with PirA-PfeA dual deletion assessed as reduction of bacterial growth at 10 uM by growth kinetic assay. It is filed as functional, organism-based. The essentials: as §1
The test system of experiment [7] is Pseudomonas aeruginosa. Nature of the experiment: Antimicrobial activity against Pseudomonas aeruginosa harboring deltapvdF-deltapchA mutant assessed as increase in pfeA transcription level at 10 uM incubated for 8 hrs in presence of iron-depleted CAA medium by qRT-PCR analysis. It is filed as functional, organism-based. Summed up: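 Cells grown in CAA medium for 8 h at 30 °C with vigorous shaking, with or without 10 μM compound; 2.5 x 10⁸ cells stabilized in two volumes RNAprotect; RNA processed per earlier protocol; RT-qPCR with primer efficiencies from serially diluted genomic DNA; double ΔCT analysis.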
(In general: Real-time PCR tracks product formation cycle by cycle.)

The source of these data is ChEMBL document CHEMBL5316281, “Trojan Horse Siderophore Conjugates Induce Pseudomonas aeruginosa Suicide and Qualify the TonB Protein as a Novel Antibiotic Target” (2023).

Broadly, the MIC is the smallest concentration in the dilution series that meets the test's criterion for growth inhibition.

Calls of active or inactive are those of the source. Where a SMILES comes first, the peptide text is derived from it. The star is where a group is joined. X1 = O=C(COCC(=O)*)NCCOCCOCCOCCOCCOCCOCCOCCOCCn1cc(CCCC(=O)Nc2c(CNC(=O)c3cccc(O)c3O)cc(CNC(=O)c3cccc(O)c3O)cc2CNC(=O)c2cccc(O)c2O)nn1; Benzoyl(2,3-diOH) = O=C(c1cccc(O)c1O)*

On to `CC[C@H](C)[C@H](NC(=O)[C@H](CC(C)C)NC(=O)[C@@H](N)CO)C(=O)N[C@@H](CCCNC(=N)N)C(=O)N[C@H](C(=O)N[C@@H](CO)C(=O)N[C@@H](CCC(N)=O)C(=O)N[C@@H](CC(=O)O)C(=O)N[C@@H](CC(=O)O)C(=O)N[C@@H](CC(C)C)C(=O)N[C@H](C(=O)N[C@@H](CCC(N)=O)C(=O)N[C@@H](CCSC)C(=O)N[C@@H](CO)C(=O)N1CCC[C@H]1C(=O)N[C@@H](CO)C(=O)N[C@H](C(=O)N[C@H](C(=O)N[C@@H](CO)C(=O)N[C@@H](C)C(=O)N[C@@H](C)C(=O)N[C@@H](CCCNC(=N)N)C(=O)N1CCC[C@H]1C(=O)N[C@@H](CCCCNC(=O)COCC(=O)NCCOCCOCCOCCOCCOCCOCCOCCOCCn1cc(CCCC(=O)Nc2c(CNC(=O)c3cccc(O)c3O)cc(CNC(=O)c3cccc(O)c3O)cc2CNC(=O)c2cccc(O)c2O)nn1)C(N)=O)[C@@H](C)CC)C(C)C)C(C)C)C(C)C` (H-SLIRVSQDDLVQMSPSVISAARPK(X1)-NH2), for which the MIC with Pseudomonas aeruginosa [1] and in the experiment on Pseudomonas aeruginosa [2] was > 64 µM each time. For the same compound, the result with Pseudomonas aeruginosa [3] and with Pseudomonas aeruginosa [4] was inactive. Besides, the outcome in the experiment with Pseudomonas aeruginosa [5] and with Pseudomonas aeruginosa [6] was Active.
As to H-DDLVQMSPSVK-NH2, the outcome in the experiment with Pseudomonas aeruginosa [3] and in the experiment on Pseudomonas aeruginosa [7] was inactive.
For the compound H-GEQTVVATAQK-NH2, the outcome with Pseudomonas aeruginosa [3] and in the experiment with Pseudomonas aeruginosa [7] was inactive.
Take H-VDLGATMITSNK-NH2: the result in the experiment on Pseudomonas aeruginosa [3] and in the experiment with Pseudomonas aeruginosa [7] was inactive.
With `CC[C@@H](C)[C@@H](NC(=O)[C@@H](CCSC)NC(=O)[C@H](NC(=O)[C@@H](C)NC(=O)CNC(=O)[C@@H](CC(C)C)NC(=O)[C@@H](CC(=O)O)NC(=O)[C@H](NC(=O)[C@@H](CO)NC(=O)[C@@H](CO)NC(=O)[C@@H](CC(=O)O)NC(=O)c1cccc(O)c1O)C(C)C)[C@H](C)O)C(=O)N[C@@H](C(=O)N[C@H](CO)C(=O)N[C@H](CC(N)=O)C(=O)N[C@H](CCC(N)=O)C(=O)N[C@H](CC(C)C)C(=O)NCC(=O)N[C@@H](C(=O)N[C@@H](C(=O)N[C@H](CCCCN)C(N)=O)[C@H](C)CC)[C@H](C)O)[C@@H](C)O`, the MIC with Pseudomonas aeruginosa [1] and in the experiment on Pseudomonas aeruginosa [2] was > 64 µM throughout. The result in the experiment with Pseudomonas aeruginosa [3] was inactive.
Take `CC[C@H](C)[C@H](NC(=O)[C@@H](NC(=O)c1cccc(O)c1O)C(C)C)C(=O)N[C@@H](CCC(=O)O)C(=O)N[C@@H](CC(C)C)C(=O)NCC(=O)N[C@@H](CCC(=O)O)C(=O)N[C@@H](CCC(N)=O)C(=O)N[C@H](C(=O)N[C@H](C(=O)N[C@H](C(=O)N[C@@H](C)C(=O)N[C@H](C(=O)N[C@@H](C)C(=O)N[C@@H](CCC(N)=O)C(=O)N[C@@H](CCC(=O)O)C(=O)N[C@@H](CCC(=O)O)C(=O)N[C@H](C(=O)N[C@@H](CCCCN)C(=O)N[C@@H](CCC(N)=O)C(=O)N[C@@H](CCCCN)C(N)=O)[C@@H](C)O)[C@@H](C)O)C(C)C)C(C)C)[C@@H](C)O` ({Benzoyl(2,3-diOH)}-VIELGEQTVVATAQEETKQK-NH2): the MIC in the experiment on Pseudomonas aeruginosa [1] and with Pseudomonas aeruginosa [2] was > 64 µM each time. The result with Pseudomonas aeruginosa [3] was inactive.
